Series [1] is described as follows: Antitumor activity against human K562/A02 cells xenografted in nude mouse assessed as tumor weight at 2 mg/kg. Format: functional. The essentials:
(§1)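 SCID nude mice received subcutaneous axillary inoculation of log-phase K562/A02 cells at 1 × 10⁷/ml. The cells were maintained in RPMI 1640 with 10% FCS and ADM 1 µg/ml final. When tumors reached a mean diameter of 0.4–0.6 cm, mice were randomized into groups of ten. Drug was given IV three times weekly, alongside adriamycin; vehicle controls were included. Endpoint was tumor weight. Inhibition ratio was calculated relative to the ADM-alone group.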

Series [2] can be described thus: Antitumor activity against human K562/A02 cells xenografted in nude mouse at 8 mg/kg. The format is functional. The essentials:
as §1

The target in series [3] is T1, P-gp (ABCB1) (Homo sapiens, UniProt P08183). In words: Inhibition of Pgp-mediated multidrug resistance activity in human MCF7/ADM cells assessed as Rh123 accumulation at 10 umol/L after 30 mins. Format: cell-based. The settings on record: probe Rh123. The essentials: (§2)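 MCF-7/ADM cells were maintained with ADM 1 µM and seeded at 4 × 10⁴/ml. They were preincubated 30 min in serum-free RPMI 1640, then given compound (1, 3, 10 µM final) for 30 min. Rh123 10 µM final was added for a further 60 min at 37 °C. After PBS washes and Triton X-100 lysis, intracellular fluorescence was read at ex 488/em 535 nm. Triplicate. Inhibitory ratio = (treated − control)/control × 100, background-corrected.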

In series [4] the target is T2, ATP-dependent translocase ABCB1 (Rattus norvegicus, UniProt P43245). The series can be described thus: Inhibition of Pgp-mediated multidrug resistance activity in rat RBMEC cells assessed as Rh123 accumulation at 10 umol/L after 90 mins. The format is cell-based. Particulars: 1.5 h, 10 µM. An outline of the steps: (§3)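 Primary rat brain microvascular endothelial cells were grown in DF with 20% FCS to a 90% confluent monolayer. They were preincubated 30 min in serum-free DF. Compound (1, 3, 10 µM final) and Rh123 5 µM final were then added for 90 min, with cells collected at different times. Washed cells were lysed with Triton X-100 and fluorescence read at 488/535 nm. Values were normalized to Coomassie protein. Duplicate, ≥3 experiments.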

A further series has as its system K562. The series can be described thus: Effect on membrane lipid fluidity in human K562 cells. The format is functional, cell-based. An outline of the steps: (§4)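 K562 and K562/A02 cells were grown in RPMI 1640 with 10% FCS and seeded at 1 × 10⁵/ml. They were exposed to 1, 3 or 10 µM compound (final) for 24 h, then washed and labelled with 2 µM DPH for 30 min. After washing, cells were held 10 min at 25 °C. Fluorescence polarization P was read at ex 357.6/em 428.7 nm, with P inversely related to membrane fluidity. Duplicate, ≥3 experiments.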

The subject of series [5] is Rattus norvegicus. In words: Toxicity in Sprague-Dawley rat assessed as ventricular sustained tachycardia by measuring aconitine nitrate level at 2 mg.kg, iv by […]. The settings on record: in vivo. The format is organism-based, Cardiac ventricle. An outline of the steps:
(§5)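 SD rats were anesthetized with urethane 1.2 g/kg ip, and compound in normal saline was given via the femoral vein. Two minutes later, aconitine nitrate was infused IV at constant rate by peristaltic pump. The aconitine dose at onset of premature beats, sustained tachycardia or fibrillation was determined by […]. n = 3.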

For series [6], the system named is Rattus norvegicus. The series can be described thus: Toxicity in Sprague-Dawley rat assessed as ventricular fibrillation by measuring aconitine nitrate level at 2 mg.kg, iv by […]. The settings on record: in vivo. The format is organism-based, Cardiac ventricle. An outline of the steps: as §5
Series [7] in a line: Antitumor activity against human K562/A02 cells xenografted in nude mouse at 2 mg/kg. Format: functional. The essentials:
as §1
(A xenograft is tissue or cells of one species grown in another, often human tumour cells in immunodeficient mice.)

Series [8] concerns the target T1, P-gp (ABCB1). The series can be described thus: Inhibition of Pgp-mediated multidrug resistance activity in human MCF7/ADM cells assessed as Rh123 accumulation at 1 umol/L after 30 mins. The settings on record: probe Rh123. Format: cell-based. The essentials: as §2
Series [9] deals with T1, P-gp (ABCB1). The series can be described thus: Inhibition of Pgp-mediated multidrug resistance activity in human MCF7/ADM cells assessed as Rh123 accumulation at 3 umol/L after 30 mins. The format is cell-based. The settings on record: probe Rh123. An outline of the steps: as §2
For series [10], the target named is T2, ATP-dependent translocase ABCB1. The series can be described thus: Inhibition of Pgp-mediated multidrug resistance activity in rat RBMEC cells assessed as Rh123 accumulation at 1 umol/L after 90 mins. The settings on record: 1.5 h, 1 µM. The format is cell-based. The essentials:
as §3

Series [11] has the same target. In words: Inhibition of Pgp-mediated multidrug resistance activity in rat RBMEC cells assessed as Rh123 accumulation at 3 umol/L after 90 mins. Particulars: 1.5 h, 3 µM. The format is cell-based. The essentials: as §3
In a further series the test system is K562/A02. In words: Decrease in membrane lipid fluidity in human K562/A02 cells at 10 umol/L. Format: functional, cell-based. An outline of the steps:
as §4

The subject of a further series is Aorta. The series can be described thus: Toxicity in Sprague-Dawley rat aorta assessed as vascular contractile activity. Format: tissue-based. Particulars: in vitro. An outline of the steps: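 Aortic rings came from SD rats (250–350 g) and were kept at 37 °C under 95% O₂/5% CO₂. Isometric tension was recorded. After 60 min equilibration, rings were contracted with 20 or 80 mM KCl. Drug was then added in increasing concentrations until maximal relaxation. Relaxation was expressed as % of the KCl contraction.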

For series [12], the system named is Rattus norvegicus. The series can be described thus: Toxicity in Sprague-Dawley rat assessed as ventricular permeature beat by measuring aconitine nitrate level at 2 mg.kg, iv by […]. Format: organism-based, Cardiac ventricle. The settings on record: in vivo.

Active and inactive are the calls of the source. The rule behind the calls is not given here.

A word on the inhibition in vivo: it is the drop in the measured response relative to a control, in per cent. A word on the inhibition: it is the change of the read-out against control, counted positive when it falls.

T1 sequence (P08183 whole entry): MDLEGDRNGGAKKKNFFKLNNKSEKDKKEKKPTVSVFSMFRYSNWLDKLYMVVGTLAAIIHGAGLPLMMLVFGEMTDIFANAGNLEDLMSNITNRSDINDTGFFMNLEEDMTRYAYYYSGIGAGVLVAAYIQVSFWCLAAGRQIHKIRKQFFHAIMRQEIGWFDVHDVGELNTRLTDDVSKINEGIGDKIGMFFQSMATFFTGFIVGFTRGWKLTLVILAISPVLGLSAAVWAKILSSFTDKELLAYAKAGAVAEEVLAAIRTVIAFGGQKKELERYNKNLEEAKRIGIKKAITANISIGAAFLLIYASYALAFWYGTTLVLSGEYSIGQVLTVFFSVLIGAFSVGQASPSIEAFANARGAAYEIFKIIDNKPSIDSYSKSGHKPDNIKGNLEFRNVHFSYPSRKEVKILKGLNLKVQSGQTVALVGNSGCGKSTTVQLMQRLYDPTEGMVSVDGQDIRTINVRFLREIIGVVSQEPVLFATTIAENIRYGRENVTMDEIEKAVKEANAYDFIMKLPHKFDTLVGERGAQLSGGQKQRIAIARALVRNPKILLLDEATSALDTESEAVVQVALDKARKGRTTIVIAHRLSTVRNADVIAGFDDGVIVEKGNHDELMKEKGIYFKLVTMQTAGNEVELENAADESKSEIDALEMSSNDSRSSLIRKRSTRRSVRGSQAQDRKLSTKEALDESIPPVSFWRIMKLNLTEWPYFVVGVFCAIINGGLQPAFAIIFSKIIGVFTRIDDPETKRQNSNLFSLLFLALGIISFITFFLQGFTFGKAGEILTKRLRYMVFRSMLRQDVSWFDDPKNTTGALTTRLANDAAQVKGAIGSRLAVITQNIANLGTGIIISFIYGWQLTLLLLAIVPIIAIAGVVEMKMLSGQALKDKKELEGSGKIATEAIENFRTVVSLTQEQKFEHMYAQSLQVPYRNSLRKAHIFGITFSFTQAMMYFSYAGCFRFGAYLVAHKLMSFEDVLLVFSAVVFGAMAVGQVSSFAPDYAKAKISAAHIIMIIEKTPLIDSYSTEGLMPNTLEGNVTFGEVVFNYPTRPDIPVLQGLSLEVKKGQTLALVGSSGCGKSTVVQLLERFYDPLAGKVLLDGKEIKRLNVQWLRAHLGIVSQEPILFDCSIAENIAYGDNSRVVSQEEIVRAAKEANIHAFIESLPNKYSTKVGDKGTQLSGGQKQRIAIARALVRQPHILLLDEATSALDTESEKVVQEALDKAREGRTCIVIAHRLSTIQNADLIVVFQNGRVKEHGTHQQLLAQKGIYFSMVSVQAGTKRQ
T2 sequence (P43245 whole entry): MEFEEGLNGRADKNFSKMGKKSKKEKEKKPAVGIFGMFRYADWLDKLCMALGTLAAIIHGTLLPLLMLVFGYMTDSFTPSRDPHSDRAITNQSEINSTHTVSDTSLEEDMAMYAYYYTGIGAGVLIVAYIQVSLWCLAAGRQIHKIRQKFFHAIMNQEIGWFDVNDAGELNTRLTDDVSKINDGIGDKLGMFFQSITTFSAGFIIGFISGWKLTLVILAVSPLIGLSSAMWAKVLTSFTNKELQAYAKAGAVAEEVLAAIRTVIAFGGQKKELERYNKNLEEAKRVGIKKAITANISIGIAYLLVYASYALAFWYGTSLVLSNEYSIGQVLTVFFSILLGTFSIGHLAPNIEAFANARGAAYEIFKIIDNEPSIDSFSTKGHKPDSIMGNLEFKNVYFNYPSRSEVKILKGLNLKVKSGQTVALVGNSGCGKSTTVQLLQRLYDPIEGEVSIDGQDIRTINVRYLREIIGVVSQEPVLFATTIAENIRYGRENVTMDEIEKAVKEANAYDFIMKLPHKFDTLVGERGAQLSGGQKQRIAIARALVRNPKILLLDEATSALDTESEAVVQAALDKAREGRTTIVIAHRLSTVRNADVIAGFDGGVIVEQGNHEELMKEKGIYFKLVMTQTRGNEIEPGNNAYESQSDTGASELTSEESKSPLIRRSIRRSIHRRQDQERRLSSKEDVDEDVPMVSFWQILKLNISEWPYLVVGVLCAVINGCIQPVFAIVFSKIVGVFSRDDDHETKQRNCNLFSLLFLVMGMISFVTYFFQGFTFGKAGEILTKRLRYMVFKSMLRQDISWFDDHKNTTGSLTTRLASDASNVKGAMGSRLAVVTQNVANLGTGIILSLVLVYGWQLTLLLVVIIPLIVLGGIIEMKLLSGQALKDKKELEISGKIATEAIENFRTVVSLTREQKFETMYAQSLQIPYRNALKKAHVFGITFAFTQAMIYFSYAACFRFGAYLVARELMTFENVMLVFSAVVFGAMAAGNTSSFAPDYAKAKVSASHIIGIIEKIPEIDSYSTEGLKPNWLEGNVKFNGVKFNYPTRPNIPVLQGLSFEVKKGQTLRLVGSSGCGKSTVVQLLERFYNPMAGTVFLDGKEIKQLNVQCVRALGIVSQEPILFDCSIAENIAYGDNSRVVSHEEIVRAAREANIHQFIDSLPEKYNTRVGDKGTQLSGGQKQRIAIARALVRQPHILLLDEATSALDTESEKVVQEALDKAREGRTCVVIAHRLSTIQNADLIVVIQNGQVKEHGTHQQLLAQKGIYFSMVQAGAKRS

In the case of `COc1cccc2c1C(=O)c1c(O)c3c(c(O)c1C2=O)C[C@@](O)(C(=O)CO)C[C@@H]3O[C@H]1C[C@H](N)[C@H](O)[C@H](C)O1` [DOXORUBICIN], the Activity in series [1] was 2.17 g.
On to `COc1ccc(CCN(C)CCCC(C#N)(c2ccc(OC)c(OC)c2)C(C)C)cc1OC` (stereo unspecified) [VERAPAMIL], for which the inhibition in vivo at 8 mg/kg in [2] is -66.4%. Moreover, the inhibition at 0.5 h, 10 µM at P-gp (ABCB1) [3] is 98.7%. Also, the Activity entry in series [4] was “Active”; with Rattus norvegicus [5], 44 µg/kg; in the series with Rattus norvegicus [6], 55 µg/kg. In addition, in the series with K562, the outcome was inactive.
Take `CCCCCCCCN/C(=N/C#N)N1CCc2cc(OC)c(OC)cc2C1Cc1ccc(OC)c(OC)c1` (stereo unspecified): in series [2], the inhibition in vivo at 8 mg/kg is -59.5%. For the same molecule, the inhibition in vivo at 2 mg/kg in series [7] is -62.2%. The inhibition at 0.5 h, 1 µM on P-gp (ABCB1) [8] was 35.2%. Further, the inhibition at 0.5 h, 3 µM on P-gp (ABCB1) [9] worked out at 60.5%. On P-gp (ABCB1) [3], the inhibition at 0.5 h, 10 µM was 69.3%. In addition, the Activity result was “Active” in series [10]; “Active” in series [11]; “Active” in series [4]; “Not Active” in the series on Aorta; 22.4 µg/kg in the series with Rattus norvegicus [12]; 26.7 µg/kg with Rattus norvegicus [5]. The Activity with Rattus norvegicus [6] was 31.5 µg/kg. Moreover, the outcome in the series with K562 was inactive. Moreover, the result in the series on K562/A02 was Active.

Source of the values: ChEMBL document CHEMBL1145581, “Design and synthesis of tetrahydroisoquinoline derivatives as potential multidrug resistance reversal agents in cancer” (Bioorg Med Chem Lett, 2008).
